The target of data set [1] is T1, Motilin receptor (Oryctolagus cuniculus, UniProt A5A4K8). The data set is described as follows: Displacement of [125I]motilin from MTL receptor in rabbit duodenum homogenate. The method, boiled down:
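Tissue homogenate incubated at 25 °C with 25 pM [¹²⁵I]motilin for 120 min. Stopped with ice-cold buffer, then bound and free ligand separated by centrifugation at 1500g for 5 min. Pellet washed with ice-cold buffer and counted by gamma counter. IC₅₀ is the concentration displacing 50% of ¹²⁵I-motilin binding.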

Data set [2] concerns the target T1, Motilin receptor. The data set is described as follows: Antagonist activity at MTL receptor in rabbit duodenum homogenate. The class given is functional, tissue-based. To be noted: read-out: pA2 (converted).
The nature of data set [3]: Apparent permeability across human Caco-2 cells at pH 6.8. The class given is ADME, cell-based. To be noted: Caco-2, pH 6.8. Background: Passage across Caco-2 layers is used to estimate intestinal permeability.
The test system of data set [4] is Canis familiaris. The data set is described as follows: Suppression of MTL receptor-mediated motilin-induced gastric motility in conscious dog 5 mg/kg administered 30 mins before motilin challenge. Type of data set: functional, organism-based. Set-up: dose 5 mg/kg. The conditions noted are these: Canis lupus familiaris; Stomach.
Data set [5] in a line: Oral bioavailability in rat at 10 mg/kg. The class given is ADME, organism-based. To be noted: in vivo.
Data set [6] can be described thus: Metabolic stability in rat liver S9 fraction assessed as compound remaining after 30 mins. Type of data set: ADME, subcellular. The conditions noted are these: read-out: Stability. The method, boiled down: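 Compound incubated with rat liver S-9 for 30 min at 37 °C. Stability is expressed as residual % of compound.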
Data set [7] deals with Canis familiaris. The data set is described as follows: Suppression of MTL receptor-mediated motilin-induced colonic motility in conscious dog 5 mg/kg administered 30 mins before motilin challenge. Type of data set: functional, organism-based. Set-up: dose 5 mg/kg. The conditions noted are these: Canis lupus familiaris.

Calls of active or inactive are those of the source. The rule behind the calls is not given here. Where a SMILES comes first, the peptide text is derived from it. Some results are limits rather than exact numbers.

The source of these data is ChEMBL document CHEMBL1137004, “Discovery of novel motilin antagonists: Conversion of tetrapeptide leads to orally available peptidomimetics” (Bioorg Med Chem Lett, 2009).

As usually defined, the IC50 is the concentration at which inhibition is half-maximal. Higher therefore signals lower potency. Broadly, the Papp is a coefficient for how fast a substance crosses the barrier. The bioavailability is dose-corrected exposure relative to a reference, in per cent. Lower therefore signals little systemic uptake.

T1 sequence (A5A4K8 whole entry): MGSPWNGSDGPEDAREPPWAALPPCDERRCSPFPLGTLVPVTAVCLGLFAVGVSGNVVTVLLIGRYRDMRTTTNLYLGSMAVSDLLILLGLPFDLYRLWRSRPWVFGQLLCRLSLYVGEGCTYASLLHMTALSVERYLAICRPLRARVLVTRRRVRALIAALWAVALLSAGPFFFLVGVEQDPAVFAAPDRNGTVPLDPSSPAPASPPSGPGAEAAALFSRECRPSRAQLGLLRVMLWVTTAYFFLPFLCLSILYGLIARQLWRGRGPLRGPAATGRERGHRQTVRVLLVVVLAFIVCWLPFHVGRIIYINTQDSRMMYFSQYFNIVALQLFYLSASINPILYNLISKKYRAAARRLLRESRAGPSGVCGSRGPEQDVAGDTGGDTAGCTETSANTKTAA

The compound `CC(C)[C@H](NC(=O)[C@@H](N)Cc1ccccc1)C(=O)N[C@@H](Cc1ccc(O)c(C(C)(C)C)c1)C(N)=O` (HELM PEPTIDE1{F.V.[CC(C)(C)c1cc(C[C@H](N[*:1])C(=O)[*:2])ccc1O].[am]}$$$$V2.0) showed an IC50 on Motilin receptor [1] of 46 nM. For the same compound, the Kb at Motilin receptor [2] was 126 nM.

At Motilin receptor [1], `C[C@H](NC(=O)[C@@H](N)Cc1ccccc1)C(=O)N[C@@H](Cc1ccc(O)c(C(C)(C)C)c1)C(N)=O` (HELM PEPTIDE1{F.A.[CC(C)(C)c1cc(C[C@H](N[*:1])C(=O)[*:2])ccc1O].[am]}$$$$V2.0) yielded an IC50 of 185 nM. Further, the Kb on Motilin receptor [2] was > 1000 nM.

As for `CC(C)C[C@H](NC(=O)[C@@H](N)Cc1ccccc1)C(=O)N[C@@H](Cc1ccc(O)c(C(C)(C)C)c1)C(N)=O` (HELM PEPTIDE1{F.L.[CC(C)(C)c1cc(C[C@H](N[*:1])C(=O)[*:2])ccc1O].[am]}$$$$V2.0), the 50% inhibitory concentration (IC50) on Motilin receptor [1] was determined as 27 nM. Besides, the Kb on Motilin receptor [2] was 50.1 nM.

Take `CC(C)(C)c1cc(C[C@H](NC(=O)[C@H](Cc2ccccc2)NC(=O)[C@@H](N)Cc2ccccc2)C(N)=O)ccc1O` (HELM PEPTIDE1{F.F.[CC(C)(C)c1cc(C[C@H](N[*:1])C(=O)[*:2])ccc1O].[am]}$$$$V2.0): the IC50 at Motilin receptor [1] is 6 nM. For the same compound, at Motilin receptor [2], the Kb was 63.1 nM.

For `CC(C)[C@@H](C(=O)N(C)[C@@H](Cc1ccc(O)c(C(C)(C)C)c1)C(N)=O)N(C)C(=O)[C@@H](N)Cc1ccccc1` (HELM PEPTIDE1{F.[meV].[CN([C@@H](Cc1ccc(O)c(C(C)(C)C)c1)C(=O)[*:2])[*:1]].[am]}$$$$V2.0), the Papp in data set [3] was 2.31 ×10⁻⁶ cm/s. The outcome with Canis familiaris [4] and with Canis familiaris [7] was Active. The compound further returned an IC50 at Motilin receptor [1] of 4.3 nM. The bioavailability in data set [5] was determined as 30%. Further, the remaining at 0.5 h in data set [6] is 80%. Moreover, the Kb at Motilin receptor [2] is 2.51 nM.

For `CC(C)[C@@H](C(=O)N[C@@H](Cc1ccc(O)c(C(C)(C)C)c1)C(N)=O)N(C)C(=O)[C@@H](N)Cc1ccccc1` (HELM PEPTIDE1{F.[meV].[CC(C)(C)c1cc(C[C@H](N[*:1])C(=O)[*:2])ccc1O].[am]}$$$$V2.0), at Motilin receptor [1], the IC50 was 1.1 nM. The same compound showed a bioavailability in data set [5] of 6%. In addition, the remaining at 0.5 h in data set [6] came to 69%. At Motilin receptor [2], the Kb was 12.6 nM.

With `CC(C)(C)c1cc(C[C@@H]2NC(=O)[C@@H](NC(=O)[C@@H](N)Cc3ccccc3)CCCCCC(=O)CCNC2=O)ccc1O`, at Motilin receptor [1], the IC50 came to 12 nM. Also, on Motilin receptor [2], the Kb is 39.8 nM.

`CC(C)(C)c1cc(C[C@H](NC(=O)[C@@H](NC(=O)[C@@H](N)Cc2ccccc2)c2ccccc2)C(N)=O)ccc1O` (HELM PEPTIDE1{F.[Phg].[CC(C)(C)c1cc(C[C@H](N[*:1])C(=O)[*:2])ccc1O].[am]}$$$$V2.0): the IC50 on Motilin receptor [1] was 12 nM. Moreover, the Kb at Motilin receptor [2] was 15.8 nM.

As for `CC(C)[C@@H](C(=O)N[C@H](C)Cc1ccc(O)c(C(C)(C)C)c1)N(C)C(=O)[C@@H](N)Cc1ccccc1`, the Papp in data set [3] turned out to be 12.1 ×10⁻⁶ cm/s. For the same compound, the outcome with Canis familiaris [4] and in the data set with Canis familiaris [7] was Active. On Motilin receptor [1], this compound came in with an IC50 of 1.9 nM. The bioavailability in data set [5] is 65%. Moreover, the remaining at 0.5 h in data set [6] was 100%. Further, the Kb on Motilin receptor [2] was 3.98 nM.

In the case of `CC(C)[C@H](NC(=O)[C@@H](N)Cc1ccccc1)C(=O)N(C)[C@@H](Cc1ccc(O)c(C(C)(C)C)c1)C(N)=O` (HELM PEPTIDE1{F.V.[CN([C@@H](Cc1ccc(O)c(C(C)(C)C)c1)C(=O)[*:2])[*:1]].[am]}$$$$V2.0), the IC50 on Motilin receptor [1] came out at 24 nM. For the same compound, in data set [6], the remaining at 0.5 h is 7%. For the same compound, on Motilin receptor [2], the Kb is 63.1 nM.
